Among the data in ChEMBL document CHEMBL1221207, “Expanding the promiscuity of a natural-product glycosyltransferase by directed evolution” (Nat Chem Biol, 2007) are Activity values, retold here.

Residue numbers refer to the chain shown, from its start.

The target in experiment [1] is T1, Oleandomycin glycosyltransferase (Streptomyces antibioticus) (UniProt Q53685).
T1 sequence (whole entry): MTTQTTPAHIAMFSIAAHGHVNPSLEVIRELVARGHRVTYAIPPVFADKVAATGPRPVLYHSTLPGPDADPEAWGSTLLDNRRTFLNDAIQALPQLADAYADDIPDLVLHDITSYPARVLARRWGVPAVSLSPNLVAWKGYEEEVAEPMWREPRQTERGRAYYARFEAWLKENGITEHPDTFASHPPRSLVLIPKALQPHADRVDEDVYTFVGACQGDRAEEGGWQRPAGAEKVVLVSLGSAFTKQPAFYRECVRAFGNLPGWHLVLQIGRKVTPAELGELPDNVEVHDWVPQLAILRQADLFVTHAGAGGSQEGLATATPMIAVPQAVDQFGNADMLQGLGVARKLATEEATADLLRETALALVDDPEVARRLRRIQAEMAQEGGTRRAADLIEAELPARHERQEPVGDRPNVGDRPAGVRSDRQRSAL
Put plainly: Activity of Streptomyces antibioticus wild-type OleD assessed as conversion rate of compound to produce glucoside 3 using NDP sugar UDP-6-deoxy-glucose after 3 hrs by HPLC. A digest of the protocol: (§1)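 End-point donor-specificity assay with purified OleD enzyme. Percentage conversion was read after 3 h. Quenched reactions were run by reverse-phase C18 HPLC with a 10–90% CH3CN gradient in 0.1% formic acid/H2O over 20 min at 1 ml min–1, with detection at 254 nm. Products were identified by LC-MS, by comparison to standards where available, and by fluorescence.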

The test system of experiment [2] is T2, Oleandomycin glycosyltransferase (Streptomyces antibioticus), Q53685 [P67T].
T2 sequence (whole entry): T1 sequence (whole entry) with P67T
Briefly: Activity of Streptomyces antibioticus OleD P67T mutant assessed as conversion rate of compound to produce glucoside 3 using NDP sugar donor UDP-glucose after 3 hrs by HPLC. A digest of the protocol: as §1

The subject of experiment [3] is T3, Oleandomycin glycosyltransferase (Streptomyces antibioticus), Q53685 [A242V].
T3 sequence (whole entry): T1 sequence (whole entry) with A242V
Put plainly: Activity of Streptomyces antibioticus OleD A242V mutant assessed as as rate of glucoside formation measured as nanomoles of product formed per minute per mg of enzyme.

In experiment [4] the test system is T2, Oleandomycin glycosyltransferase (Streptomyces antibioticus), Q53685 [P67T]. Briefly: Activity of Streptomyces antibioticus OleD P67T mutant assessed as as rate of glucoside formation measured as nanomoles of product formed per minute per mg of enzyme.
For experiment [5] the test system is unchanged. Briefly: Activity of Streptomyces antibioticus OleD P67T mutant assessed as conversion rate of compound to produce glucoside 3 using NDP sugar donor UDP-6-deoxy-glucose after 3 hrs by HPLC. The gist of the method:
as §1

Experiment [6] has as its system T4, Oleandomycin glycosyltransferase (Streptomyces antibioticus), Q53685 [P67T,S132F,A242V].
T4 sequence (whole entry): T1 sequence (whole entry) with P67T, S132F, A242V
Put plainly: Activity of Streptomyces antibioticus OleD P67T/S132F/A242V mutant assessed as conversion rate of compound to produce glucoside 3 using NDP sugar donor UDP-4-amino-6-deoxy-glucose after 3 hrs by HPLC. A digest of the protocol:
as §1

The test system is the same in experiment [7]. Briefly: Activity of Streptomyces antibioticus OleD P67T/S132F/A242V mutant assessed as conversion rate of compound to produce glucoside 3 using NDP sugar donor-UDP-3-deoxy-glucose after 3 hrs by HPLC. The gist of the method: as §1
Experiment [8] concerns T5, Oleandomycin glycosyltransferase (Streptomyces antibioticus), Q53685 [S132F].
T5 sequence (whole entry): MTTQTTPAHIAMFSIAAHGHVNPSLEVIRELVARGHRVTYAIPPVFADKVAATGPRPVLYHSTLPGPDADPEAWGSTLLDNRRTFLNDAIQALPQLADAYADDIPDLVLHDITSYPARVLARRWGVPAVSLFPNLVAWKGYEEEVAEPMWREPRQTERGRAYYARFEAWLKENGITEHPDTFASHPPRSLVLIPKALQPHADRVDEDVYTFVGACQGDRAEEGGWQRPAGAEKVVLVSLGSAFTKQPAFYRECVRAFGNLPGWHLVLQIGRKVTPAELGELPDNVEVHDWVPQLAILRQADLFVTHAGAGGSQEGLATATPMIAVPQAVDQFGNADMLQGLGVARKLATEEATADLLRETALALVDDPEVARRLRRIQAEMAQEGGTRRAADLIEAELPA
Put plainly: Activity of Streptomyces antibioticus OleD S132F mutant assessed as conversion rate of compound to produce glucoside 3 using NDP sugar donor UDP-glucose after 3 hrs by HPLC. The gist of the method: as §1

The test system is the same in experiment [9]. Put plainly: Activity of Streptomyces antibioticus OleD S132F mutant assessed as conversion rate of compound to produce glucoside 3 using NDP sugar donor UDP-xylose after 3 hrs by HPLC. A digest of the protocol: as §1

Regarding `Cc1cc(=O)oc2cc(O)ccc12`, the Activity is 6% in experiment [1]; 51% in [2]; 5.4 nmol/min in experiment [3]; 15.7 nmol/min in experiment [4]; 11% in experiment [5]; 47% in [6]. Moreover, the Activity in experiment [7] stood at 8%; in experiment [8], 48%; in experiment [9] it was 1.5%.
